Assay results taken from publication PMC4112162 (Biochimica et biophysica acta, 2014).

T1: hCBS (human cystathionine β-synthase) (Homo sapiens, UniProt P35520)
T1 sequence (P35520 1-551): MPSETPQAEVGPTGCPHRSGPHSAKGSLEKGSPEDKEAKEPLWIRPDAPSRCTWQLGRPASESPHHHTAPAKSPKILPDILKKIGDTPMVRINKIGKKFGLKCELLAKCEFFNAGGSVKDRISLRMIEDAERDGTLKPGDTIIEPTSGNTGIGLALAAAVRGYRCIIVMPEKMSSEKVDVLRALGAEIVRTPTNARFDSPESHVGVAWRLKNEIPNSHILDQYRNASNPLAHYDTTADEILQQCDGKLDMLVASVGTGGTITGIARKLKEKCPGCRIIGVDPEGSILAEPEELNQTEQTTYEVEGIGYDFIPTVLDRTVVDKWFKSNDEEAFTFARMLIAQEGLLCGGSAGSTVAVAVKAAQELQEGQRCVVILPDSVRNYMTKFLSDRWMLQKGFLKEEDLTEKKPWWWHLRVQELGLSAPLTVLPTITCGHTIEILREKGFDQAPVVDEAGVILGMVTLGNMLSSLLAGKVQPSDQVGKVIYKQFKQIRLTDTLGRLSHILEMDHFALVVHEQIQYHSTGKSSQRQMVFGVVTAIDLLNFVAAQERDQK

T2: Human cystathionine beta-synthase (human), P35520
T2 chain: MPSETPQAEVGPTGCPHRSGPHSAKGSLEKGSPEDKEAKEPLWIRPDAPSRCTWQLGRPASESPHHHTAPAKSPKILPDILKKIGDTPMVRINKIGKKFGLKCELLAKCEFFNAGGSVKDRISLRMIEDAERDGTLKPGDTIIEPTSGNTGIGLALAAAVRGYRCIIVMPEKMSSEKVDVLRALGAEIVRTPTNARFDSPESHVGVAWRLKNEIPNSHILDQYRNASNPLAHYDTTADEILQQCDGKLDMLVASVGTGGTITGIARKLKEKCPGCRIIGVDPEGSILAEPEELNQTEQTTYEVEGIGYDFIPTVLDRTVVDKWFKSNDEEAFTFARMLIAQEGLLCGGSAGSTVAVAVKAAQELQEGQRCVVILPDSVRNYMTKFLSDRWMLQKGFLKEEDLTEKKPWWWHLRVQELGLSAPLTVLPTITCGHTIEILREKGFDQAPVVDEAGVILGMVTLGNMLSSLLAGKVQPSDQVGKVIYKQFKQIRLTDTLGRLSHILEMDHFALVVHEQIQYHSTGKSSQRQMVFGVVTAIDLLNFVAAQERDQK


Key:
[1] = molecular target: T1, hCBS (human cystathionine β-synthase); assay: radioisotope CBS activity assay with L-[U-14C]serine; assay type: biochemical
[2] = molecular target: T1, hCBS (human cystathionine β-synthase); assay: isothermal titration calorimetry, two independent types of sites model; assay type: binding
In short: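 Purified human CBS in 20 mM Hepes pH 7.4 titrated with SAM by ITC. Without salt: 8 μM tetramer, 50 injections of 0.7 mM SAM spaced 150 s. With 200 mM NaCl: 20 μM tetramer, 19 injections of 1.06 mM SAM spaced 250 s. Isotherms fitted to a two independent types of sites model; salt titrations repeated in four independent experiments.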

[3] = molecular target: T2, Human cystathionine beta-synthase …; assay: dynamic light scattering; settings: remark: other sources report otherwise

EC50 [1]	Kd [2]	stoichiometry N [3]	Molecule
3700 ± 200 nM	13 nM		C[S+](CC[C@H](N)C(=O)O)C[C@H]1O[C@@H](n2cnc3c(N)ncnc32)[C@H](O)[C@@H]1O (stereo partly drawn) [SAM]
		4	Human cystathionine beta-synthase, P35520 1-551 (enzyme) MPSETPQAEVGPTGCPHRSGPHSAKGSLEKGSPEDKEAKEPLWIRPDAPSRCTWQLGRPASESPHHHTAPAKSPKILPDILKKIGDTPMVRINKIGKKFGLKCELLAKCEFFNAGGSVKDRISLRMIEDAERDGTLKPGDTIIEPTSGNTGIGLALAAAVRGYRCIIVMPEKMSSEKVDVLRALGAEIVRTPTNARFDSPESHVGVAWRLKNEIPNSHILDQYRNASNPLAHYDTTADEILQQCDGKLDMLVASVGTGGTITGIARKLKEKCPGCRIIGVDPEGSILAEPEELNQTEQTTYEVEGIGYDFIPTVLDRTVVDKWFKSNDEEAFTFARMLIAQEGLLCGGSAGSTVAVAVKAAQELQEGQRCVVILPDSVRNYMTKFLSDRWMLQKGFLKEEDLTEKKPWWWHLRVQELGLSAPLTVLPTITCGHTIEILREKGFDQAPVVDEAGVILGMVTLGNMLSSLLAGKVQPSDQVGKVIYKQFKQIRLTDTLGRLSHILEMDHFALVVHEQIQYHSTGKSSQRQMVFGVVTAIDLLNFVAAQERDQK
